In assay [1] the test system is panel of five human cell lines (HeLa, A549, HL-60, Jurkat, K562). The assay can be described thus: Antiproliferative assay, summary over the cell line panel. In kind it is cell-based.
Assay [2] deals with HeLa cells. In words: Flow cytometric analysis of cell cycle distribution. Type of assay: cell-based, human. Particulars: after 48 h of treatment (data not shown). The method, boiled down:
(§1)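 Exponentially growing cells (5 × 10⁵) were exposed to varying concentrations of test compound for 24 and 48 h. They were then collected and fixed in ice-cold 70% ethanol, then treated with lysis buffer containing RNase A and 0.1% Triton X-100. Cells were stained with propidium iodide and analysed by flow cytometry, with sub-G1 (hypodiploid) DNA content scored at 48 h.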
On the technique in general: A flow cytometer gives signals particle by particle.

For another assay, the system named is caspase-3 in HeLa cells. The assay can be described thus: Caspase-3 assay. Type of assay: cell-based, human. The note with it: 24 and 48 h.
Assay [3] relates to HeLa cells. The assay can be described thus: Western blot analysis. Type of assay: cell-based, human.
Assay [4] has as its system HeLa cells. In words: Mitochondrial membrane potential. Type of assay: cell-based, human. Particulars: 24 and 48 h.
Assay [5] concerns HeLa cells. In words: ROS production. Type of assay: cell-based, human. Particulars: 24 and 48 h, HE and H2-DCFDA.
For assay [6], the system named is HeLa cells. The assay can be described thus: Annexin-V/PI assay. The note with it: 24 h, compared with control. In kind it is cell-based, human.
The next assay deals with Jurkat cells. The assay can be described thus: Flow cytometric analysis of cell cycle distribution. In kind it is cell-based, human. Particulars: after 48 h of treatment (data not shown). The method, boiled down:
as §1

The mark [7] stands for this setting: average antiproliferative activity.

As to `COc1cc(C(=O)c2sc3ccccc3c2-c2ccccc2)cc(OC)c1OC` [Compound 3a, (3,4,5-Trimethoxyphenyl)(3-phenylbenzo[b]thiophen-2-yl) methanone], the half-maximal inhibitory concentration (IC50) (as a rule, the concentration at which inhibition is half-maximal) in assay [1] (Homo sapiens, read-out: IC50 against HeLa, HL-60, Jurkat and K562 cells) fell in the range of 1500 to 2100 nM.
Consider `COc1ccc(Nc2c(C(=O)c3cc(OC)c(OC)c(OC)c3)sc3ccccc23)cc1` [Compound 4d, (3-(4-Methoxyphenylamino)benzo[b]thiophen-2-yl)(3,4,5-trimethoxyphenyl)methanone], for which the “loss in activity relative to unsubstituted 4a” value in assay [1] (setting [7]) is recorded as ~50%.
Consider `CCOc1ccc(Nc2c(C(=O)c3cc(OC)c(OC)c(OC)c3)sc3ccccc23)cc1` [Compound 4e, (3-(4-Ethoxyphenylamino)benzo[b]thiophen-2-yl)(3,4,5-trimethoxyphenyl)methanone], for which, in the assay on HeLa cells [2], the “hypodiploid peak (sub-G1) indicative of apoptosis” value was “appeared in both cell lines”. Besides, the “activation of caspase-3” value in the assay with caspase-3 in HeLa cells was “activation of caspase-3 in a time- and concentration-dependent manner”. Besides, in the assay on HeLa cells [3], the “expression of Bax” value is listed as “remained unchanged” and the “expression of Bcl-2” value is on record as “slight decrease”. In the assay on HeLa cells [3] (24 or 48 h), the “cyclin B1 expression” value is reported as “concentration-dependent increase” and the “phosphatase cdc25c (phosphorylation state)” value was “slower migrating forms of phosphatase cdc25c were present”. In addition, the “89 kDa cleaved fragment of PARP” value in the assay with HeLa cells [3] (24 h and 48 h) was “increased”. The “expression of p53” value with HeLa cells [3] (increasing concentrations) is “no difference”. Moreover, the “mitochondrial membrane potential (Rho 123 fluorescence)” value in the assay with HeLa cells [4] is listed as “reduction of Rho 123 fluorescence intensity”. Also, the “production of ROS” value in the assay with HeLa cells [5] was “induces the production of large amounts of ROS”. Also, the annexin-V positive cells entry in the assay with HeLa cells [6] is listed as “induced an accumulation of annexin-V positive cells”. For the same compound, the “hypodiploid peak (sub-G1) indicative of apoptosis” value with Jurkat cells is “appeared in both cell lines”. For the same compound, the “fold increase in activity relative to unsubstituted 4a” value in assay [1] (setting [7]) is recorded as 5 fold. In addition, the “fold difference in average antiproliferative activity between 4e and 4d” value in assay [1] (most active vs least active 3-anilino derivative) is reported as 9 fold. Moreover, the “fold lower IC50 than 3k” value in assay [1] (over the five cell lines) is given as 2- to 15 fold.
For `CCOc1ccc(Nc2c(C(=O)c3cc(OC)c(OC)c(OC)c3)sc3cc(C)ccc23)cc1` [Compound 4g, (3-(4-Ethoxyphenylamino)-6-methylbenzo[b]thiophen-2-yl) (3,4,5-trimethoxyphenyl)methanone], the “fold less potent than 4e” value in assay [1] (over the five cell lines) is on record as 4- to 20 fold.

The record behind these values is PMC3074966 (European journal of medicinal chemistry, 2010).
